Results published in publication PMC10851409 (ACS Omega, 2024).

Key:
[1] = biological target: T1, bovine serum albumin (BSA) (Bos taurus, UniProt P02769); experiment: UV–vis absorption titration of BSA; type: binding; details: pH 7.4; for Enthalpy ΔH / Entropy ΔS: from Kb at 298 and 308 K
Summary of the method: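 Peltier-thermostatted spectrophotometer, 1 cm quartz cell, 1 nm slit, spectra over 200–500 nm. BSA in PBS pH 7.4 titrated with test compound (2.46–22.22 μM) and read at 279 nm; ligand-alone absorbance also recorded. Run at 298 and 308 K. Kb taken from the […] of the Benesi–Hildebrand plot, A0/(A–A0) versus 1/[compound]; thermodynamic parameters derived from Kb at both temperatures.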

[2] = biological target: T1, bovine serum albumin (BSA); experiment: Steady-state fluorescence quenching of BSA; type: binding; details: for Number of binding sites n / Stern–Volmer constant Ksv / Bimolecular quenching rate parameter kq: 298 K; for Stern–Volmer constant Ksv: pH 7.4; for Bimolecular quenching rate parameter kq: τo = 10^–8 s; for Fluorescence quenching mechanism: BSA fluorescence, kq compared with 2.0 × 10^10 m^–1 s^–1
Summary of the method: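 BSA stock in PBS pH 7.4, with concentration set from absorbance (ε 43,824 M–1 cm–1); test compounds from DMSO stocks, 2.46–22.22 μM. Emission recorded in a 1.0 cm quartz cuvette at 298 K with excitation at 280 nm and 5 nm excitation/emission bandwidths. Stern–Volmer and modified Stern–Volmer plots analysed; kq calculated using τo of 10–8 s for native BSA.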

[3] = biological target: T1, bovine serum albumin (BSA); experiment: Time-resolved fluorescence decay of BSA; type: binding; details: 298 K; for α1 / α2 / α3 / τ1 / τ2 / τ3: triexponential fitting
Summary of the method: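 Time-correlated single-photon counting with pulsed nanosecond LED excitation at 280 nm, 298 K. Instrument response recorded with a scattering solution; 114 ps per channel. Decays fitted as a sum of exponentials by nonlinear least-squares reconvolution, with pre-exponential factors normalized to 1 and errors taken as three standard deviations. Fit judged by χ2 and weighted residuals; average lifetime from triexponential fits.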

Plasmodium falciparum = details: read-out: IC50 antiplasmodial; P. falciparum; cited from earlier work

T1 sequence (P02769 25-607): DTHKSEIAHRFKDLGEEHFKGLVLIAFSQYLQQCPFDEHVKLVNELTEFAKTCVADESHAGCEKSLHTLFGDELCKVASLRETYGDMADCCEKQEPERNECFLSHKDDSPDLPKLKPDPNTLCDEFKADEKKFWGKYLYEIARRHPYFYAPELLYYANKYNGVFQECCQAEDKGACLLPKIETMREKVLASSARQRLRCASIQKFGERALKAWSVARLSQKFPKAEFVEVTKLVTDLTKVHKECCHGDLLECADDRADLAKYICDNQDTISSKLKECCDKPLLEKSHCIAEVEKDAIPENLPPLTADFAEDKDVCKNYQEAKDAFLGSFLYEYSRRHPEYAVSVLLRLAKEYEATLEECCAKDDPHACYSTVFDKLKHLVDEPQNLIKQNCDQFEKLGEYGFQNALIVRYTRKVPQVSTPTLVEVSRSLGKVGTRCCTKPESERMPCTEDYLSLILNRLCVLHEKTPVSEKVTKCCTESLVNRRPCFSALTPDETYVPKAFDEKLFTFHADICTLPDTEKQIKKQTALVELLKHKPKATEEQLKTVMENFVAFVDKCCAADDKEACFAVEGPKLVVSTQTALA

Row | Compound | Gibbs free energy ΔG ([1]; 298 K) | Gibbs free energy ΔG ([1]; 308 K) | Enthalpy ΔH [1] | Entropy ΔS [1] | Number of binding sites n [2] | Stern–Volmer constant Ksv [2] | Bimolecular quenching rate parameter kq [2] | Fluorescence quenching mechanism [2] | τavg (average fluorescence lifetime of BSA) ([3]; ligand 2.46 μm) | α1 ([3]; ligand 2.46 μm) [%] | α2 ([3]; ligand 2.46 μm) [%] | α3 ([3]; ligand 2.46 μm) [%] | τ1 ([3]; ligand 2.46 μm) | τ2 ([3]; ligand 2.46 μm) | τ3 ([3]; ligand 2.46 μm) | τavg (average fluorescence lifetime of BSA) ([3]; ligand 9.52 μm) | α1 ([3]; ligand 9.52 μm) [%] | α2 ([3]; ligand 9.52 μm) [%] | α3 ([3]; ligand 9.52 μm) [%] | τ1 ([3]; ligand 9.52 μm) | further results
1 | C[C@H]1C(=O)CC[C@@H]2[C@]1(C)CC[C@H]1[C@@]2(C)CC[C@@]2(C)[C@@H]3CC(C)(C)CC[C@]3(C)CC[C@]12C [friedelin] | –20.52 kJ mol^–1 | –19.22 kJ mol^–1 | –59.26 kJ mol^–1 | –0.13 kJ mol^–1 | 1 | 1.47 × 10^4 L mol^–1 | 1.47 × 10^12 | static quenching | 6.6 | 8.67 | 55.5 | 35.83 | 2.2687 | 5.696 | 7.962 | 6.7 | 13.49 | 84.08 | 2.43 | 2.6997 | τ2 ([3]; ligand 9.52 μm): 6.576; τ3 ([3]; ligand 9.52 μm): 14.2863; τavg (average fluorescence lifetime of BSA) ([3]; ligand 16.09 μm): 6.8; α1 ([3]; ligand 16.09 μm): 9.59%; α2 ([3]; ligand 16.09 μm): 86.56%; α3 ([3]; ligand 16.09 μm): 3.85%; τ1 ([3]; ligand 16.09 μm): 2.21; τ2 ([3]; ligand 16.09 μm): 6.354; τ3 ([3]; ligand 16.09 μm): 14.127; τavg (average fluorescence lifetime of BSA) ([3]; ligand 22.22 μm): 6.5; α1 ([3]; ligand 22.22 μm): 25.73%; α2 ([3]; ligand 22.22 μm): 71.9%; α3 ([3]; ligand 22.22 μm): 2.37%; τ1 ([3]; ligand 22.22 μm): 3.978; τ2 ([3]; ligand 22.22 μm): 7.1; τ3 ([3]; ligand 22.22 μm): 1.075; IC50 (Plasmodium falciparum): 7.2 µM
2 | CC(C)=CCc1c(O)c(CC=C(C)C)c2oc3c(O)ccc(O)c3c(=O)c2c1O [gartanin] | –24.28 kJ mol^–1 | –23.68 kJ mol^–1 | –42.16 kJ mol^–1 | –0.06 kJ mol^–1 | 1 | 2.57 × 10^4 L mol^–1 | 2.57 × 10^12 | static quenching | 6.2 | 26.45 | 67.78 | 5.77 | 2.971 | 6.871 | 0.8793 | 6.2 | 30.06 | 64.04 | 5.91 | 3.0512 | τ2 ([3]; ligand 9.52 μm): 6.967; τ3 ([3]; ligand 9.52 μm): 0.8022; τavg (average fluorescence lifetime of BSA) ([3]; ligand 16.09 μm): 6.1; α1 ([3]; ligand 16.09 μm): 28.92%; α2 ([3]; ligand 16.09 μm): 64.86%; α3 ([3]; ligand 16.09 μm): 6.22%; τ1 ([3]; ligand 16.09 μm): 2.945; τ2 ([3]; ligand 16.09 μm): 6.882; τ3 ([3]; ligand 16.09 μm): 0.8547; τavg (average fluorescence lifetime of BSA) ([3]; ligand 22.22 μm): 6.2; α1 ([3]; ligand 22.22 μm): 30.4%; α2 ([3]; ligand 22.22 μm): 60.86%; α3 ([3]; ligand 22.22 μm): 8.74%; τ1 ([3]; ligand 22.22 μm): 3.254; τ2 ([3]; ligand 22.22 μm): 7.004; τ3 ([3]; ligand 22.22 μm): 0.9952
